T cruzi inh = inhibitors of intracellular T. cruzi growth, primary screen, luminescence, NIH3T3 host cells | inhibition, % (test concentration not listed) | T. cruzi beta-gal in NIH3T3, 90 h | hit rate 1.4% among 300,000 | AID 1885, 2009;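 active = mean inhibition across valid replicates above about 55%, limit read from the data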;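 also: signal also drops with host cell toxicity which is not excluded here; 0% = plate median of DMSO wells and 100% = zero luminescence signal; higher percent means less beta-gal luminescence so fewer parasites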
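Test system: β-gal T. cruzi (Tulahuen C4) inside NIH/3T3 cells / Quantity: 5,000 cells/well / Measured by: luminescence from GalScreen with 0.05% NP40, read after 60 min / Medium: DMEM plus 2% FBS / Measure: parasite load inhibition, % / Reagent: Tulahuen C4 trypomastigotes, 5000/well / Schedule: co-culture of at least 90 h after 3 h attachment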
CHT block = inhibitors of human choline transporter CHT; CHT-expressing cells, membrane potential dye, choline response; active compounds read low; B-score at 10 µM; hit rate 0.86% among 310,000; AID 488975, 2010;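 active = B-score over 3 SD under the library average, and starting fluorescence ratio not unusually high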;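 also: choline stimulus applied at its EC90 after an EC20 pre-addition; B-score computed on integrated fluorescence ratio after choline addition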
Target sequence (Q9GZV3 whole entry, looked up): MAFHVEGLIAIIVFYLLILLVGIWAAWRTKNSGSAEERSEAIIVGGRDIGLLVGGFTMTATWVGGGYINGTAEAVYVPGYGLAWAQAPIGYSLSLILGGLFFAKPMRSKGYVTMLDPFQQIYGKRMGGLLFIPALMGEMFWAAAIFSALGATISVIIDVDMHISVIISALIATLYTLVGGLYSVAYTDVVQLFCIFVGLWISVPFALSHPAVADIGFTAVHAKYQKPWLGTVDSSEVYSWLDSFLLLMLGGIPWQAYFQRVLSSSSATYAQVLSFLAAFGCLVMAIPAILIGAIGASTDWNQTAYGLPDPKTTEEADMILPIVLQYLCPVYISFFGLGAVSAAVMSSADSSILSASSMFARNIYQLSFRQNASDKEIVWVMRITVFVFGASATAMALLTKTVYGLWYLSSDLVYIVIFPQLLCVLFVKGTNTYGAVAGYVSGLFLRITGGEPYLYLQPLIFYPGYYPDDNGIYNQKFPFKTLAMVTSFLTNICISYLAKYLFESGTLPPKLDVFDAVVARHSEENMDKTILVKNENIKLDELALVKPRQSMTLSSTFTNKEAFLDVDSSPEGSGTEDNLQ
PolyA inhibitor = polyadenylation inhibitors in yeast reporter cells, primary screen, luminescence, S. cerevisiae. S. cerevisiae SKY197-pL101 polyadenylation reporter, beta-gal luminescence; efflux-impaired pdr1/pdr3 knockout yeast; score 100 = 6 SD above DMSO. activity score, % at 12 µM. hit rate 0.02% among 300,000. AID 1875, 2009;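 active = lowest replicate activity score at least 50, where 100 means six control SD above control mean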;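 also: yeast exposed to compound for 9 h at 30 °C; higher score means more reporter readthrough which indicates perturbed polyadenylation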
CHT PAM = CHT positive allosteric modulators, primary screen, cell-based, membrane potential dye, choline EC20. CHT-expressing cells; active compounds read high; LV-AA mutant CHT in HEK293 cells. B-score at 10 µM. hit rate 0.49% among 310,000. AID 488977, 2010;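 active = initial fluorescence not abnormally high and integrated response B-score, plate-corrected, over 3 SD above library mean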
Starred values were filed as active, the others as inactive; i = inactive; . = no result given. Only some compounds are listed: those with a hit (about 2.6% of all), similar ones and a draw of the others.

SMILES | T cruzi inh | CHT block | PolyA inhibitor | CHT PAM
O=C(O)c1ccc2c(c1)C(=O)N(c1cccc3ccccc13)C2=O | -15 | i | -25 | i
COc1ccccc1-c1nnc(C2CCN(S(=O)(=O)c3ccccc3[N+](=O)[O-])CC2)o1 | 8 | i | -3 | i
Cc1cccc(N2CCN(C(=O)C3CCN(c4ncnc5c4nc4n5CCCCC4)CC3)CC2)c1C | 5 | i | -1 | i
COc1ccc(S(=O)(=O)N2CCc3ccccc32)cc1C(=O)N1CCOCC1 | 5 | i | -15 | i
COc1ccc(C(=O)c2cc([N+](=O)[O-])ccc2N2CCOCC2)cc1 | 15 | i | 15 | 10*
CCn1cc(C(=O)NCCCOC(C)C)c(=O)c2cc(S(=O)(=O)N3CCOCC3)ccc21 | 2 | i | 0 | i
Cn1c(SCC(=O)Nc2ccc(Br)cc2)nc(O)cc1=O | -13 | i | 12 | i
O=S(=O)(c1ccc2c(c1)C(=NO)c1cc(S(=O)(=O)N3CCCCC3)ccc1-2)N1CCCCC1 | 77* | i | -4 | i
CN1CCC(NC(=O)Nc2cccc(C(F)(F)F)c2)CC1 | . | i | 8 | i
Cc1cc(OC(C)C(=O)NCC(O)c2ccccc2)c2c(C)cc(=O)oc2c1 (stereo not given) | -14 | i | 15 | i
COc1ccc(OCC(=O)N2c3ccc(C)cc3C3CN(C)CCC32)cc1 (stereo not given) | -5 | i | 6 | i
CC(C)(C)c1ccccc1OCCCCCn1ccnc1 | 61* | i | -19 | i
COc1ccc(N(CCCN2C(=O)c3cccc4cccc(c34)C2=O)C(=O)c2cccnc2)cc1 | 68* | i | -2 | i
CCC(C)NCCOCCOc1ccc(Cl)c(C)c1C (stereo not given) | 59* | i | -6 | i
O=C(NCCC1=CCCCC1)c1ccc(Cl)c(S(=O)(=O)N2CCCCC2)c1 | 28 | i | -11 | i
Cc1ccnc(SCC(=O)c2ccc(Br)cc2)c1C#N | 74* | i | -31 | i
CCc1ccc(-c2cc(C(=O)N3N=C(C(F)F)CC3(O)C(F)F)c3ccccc3n2)cc1 (stereo not given) | 59* | i | 2 | i
COc1ccccc1NC(=S)N(CCc1nc2cc(C)c(C)cc2[nH]1)Cc1cccnc1 | 48 | i | 7 | i
COC(=O)c1ccc(-c2sc3nc(N4CCOCC4)c4c(c3c2N)CCCC4)o1 | 67* | i | -1 | i
O=C(O)C1=C(C(=O)Nc2cc(C(F)(F)F)ccc2Cl)CCCC1 | -4 | i | -6 | i
O=C(CCc1ccc(Oc2cc([N+](=O)[O-])cc([N+](=O)[O-])c2)cc1)N1CCCCCC1 | 68* | i | -62 | i
O=[N+]([O-])c1ncccc1OCc1ccccc1Br | 3 | i | -19 | i
Brc1ccccc1OCCCCCN1CCCC1 | 57* | i | -3 | i
O=C(O)c1ccc(N=N/C(=N\Nc2ccc(C(=O)O)cc2)c2ccccc2)cc1 | -3 | i | 1 | i
CCn1c2ccccc2c2cc(CN3CCN(Cc4cc(OC)ccc4O)CC3)ccc21 | 72* | i | 4 | i
SMILES | T cruzi inh | CHT block | PolyA inhibitor | CHT PAM
O=C1COc2ccc(N3C(=O)c4ccccc4C3=O)cc2N1 | -12 | i | 11 | i
O=C(NCC(c1cccnc1)N1CCN(c2ccc(F)cc2)CC1)c1ccc(F)cc1 (stereo not given) | 60* | i | 6 | i
CCCCSc1nc2ccc(Nc3nc(N4CCOCC4)nc(N4CCOCC4)n3)cc2s1 | 57* | i | 14 | i
Cc1nn(C)cc1/C=N/NC(=O)c1ccc2c(c1)OCO2 | -2 | i | 19 | i
CCN(CC)CCNc1nc2cc(OC)c(OC)cc2c2nc(-c3ccccc3)nn12 | 65* | i | -10 | i
COc1ccc(Br)cc1C(=O)Nc1ccccc1N1CCN(C(=O)c2ccccc2)CC1 | 59* | i | 10 | i
O=C(O)c1ccc(SCc2cnc(Cl)s2)cc1 | -10 | i | 61* | i
O=C(Nc1cc(Sc2ccccn2)cc([N+](=O)[O-])c1)c1cccc(Cl)c1 | 59* | i | -3 | i
O=C(CNC(=O)c1ccc(Cl)c([N+](=O)[O-])c1)OCN1C(=O)c2ccccc2C1=O | -14 | i | 11 | i
O=C(c1ccccc1F)N(Cc1cccnc1)Cc1cc2cc3c(cc2[nH]c1=O)OCCO3 | 2 | i | 8 | i
O=C(CCSc1ccc(Cl)cc1)N1CCN(c2ccc(O)cc2)CC1 | 63* | i | -25 | i
CC(C)(C)c1ccc(C(=O)N2CCC(C(=O)NC3CCCCCC3)CC2)cc1 | -3 | -5.1* | -2 | i
O=C(Nc1cccc(S(=O)(=O)N2CCCCCC2)c1)C1CCC1 | -4 | i | -10 | i
O=C(NC1CCN(Cc2ccccc2)CC1)c1ccc2c(c1)[nH]c(=O)n2Cc1ccc(F)cc1 | 58* | i | -10 | i
Fc1ccc(Nc2c3c(nc4ccccc24)CCC3)cc1 | 58* | i | -7 | i
CC(SCc1ccccc1)C(=O)Nc1ccccc1F (stereo not given) | 2 | i | -6 | i
Cc1ccc(NC(=O)N2CCCc3ccccc32)cc1C | 5 | i | 2 | i
Oc1c(N=NC(=S)Nc2ccccc2F)c2ccccc2n1Cc1ccc(F)cc1 | 67* | i | -3 | i
COc1ccc(C)cc1Nc1n[n+](-c2ccccc2)c(-c2c(Cl)cccc2Cl)s1 | 44 | i | -11 | i
CC(=O)NN1C(=O)/C(=C2/Sc3ccc(Cl)cc3N2C)SC1=S | 0 | i | 13 | i
COc1cccc(OC)c1C(=O)Nc1ccccc1Sc1ccccc1 | 14 | i | -29 | i
Cn1c(N)c(-c2ccccc2)c2ccc([N+](=O)[O-])cc2c1=O | 11 | i | -10 | i
COc1cc(C(C)=O)ccc1Oc1cc(NN2CCCCC2)c([N+](=O)[O-])cc1[N+](=O)[O-] | -21 | i | -13 | i
Cc1ccc2c(c1)N(CC(=O)N1CCCCC1c1cccnc1)C(=O)CO2 (stereo not given) | 61* | i | 15 | i
CN1CCC(NC(=O)Nc2ccc(Br)cc2)CC1 | 61* | i | 17 | i
Cc1ccc(-c2csc(NC(=O)c3ccc(C)o3)n2)cc1 | -17 | i | -7 | i
O=C(Nc1ccccc1-c1nc2ccccc2[nH]1)c1ccc(S(=O)(=O)N2CCCCC2)cc1 | 58* | . | -7 | .
Cc1ccc(CNC(=O)CCc2cn(C)c3ccccc23)cc1 | -4 | i | -8 | i
CN(C)c1ccc(C2SCCN2C(=O)c2ccc([N+](=O)[O-])cc2)cc1 (stereo not given) | 58* | i | -4 | i

High-throughput results (PubChem BioAssay)
